The record followed here is ChEMBL document CHEMBL3763115, “Silibinin derivatives as anti-prostate cancer agents: Synthesis and cell-based evaluations” (Eur J Med Chem, 2016).

In assay [1] the test system is PC-3. Nature of the assay: Induction of apoptosis in human PC3 cells assessed as necrotic cells at 10 uM after 16 hrs by F2N12S/Sytox A advanced staining based flow cytometry (reference value: 11%). In kind it is functional.
The nature of assay [2]: Antiproliferative activity against human DU145 cells assessed as reduction in cell viability after 3 days by WST-1 cell proliferation assay. In kind it is functional, cell-based. The following applies: DU-145, 72 h. In outline: (§1)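 Cells from ATCC; PC-3 and LNCaP grown in RPMI-1640, DU145 in EMEM, each with 10% FBS and 1% penicillin/streptomycin, 37 °C, 5% CO2. 3,200 cells per well, treated at 5 concentrations for 3 days with 0.25% DMSO as vehicle control. WST-1 reagent added, 3 h at 37 °C, absorbance read at 430 nm. IC50 from linear fit of at least five doses, mean of at least triplicates.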
In general terms: Tetrazolium dyes change colour on reduction, which living cells bring about.

For assay [3], the system named is PC-3. Nature of the assay: Induction of apoptosis in human PC3 cells assessed as necrotic cells at 50 uM after 16 hrs by F2N12S/Sytox A advanced staining based flow cytometry (reference value: 11%). In kind it is functional. For orientation: In flow cytometry, cells or beads pass a laser one at a time.
Assay [4] has as its system PC-3. Nature of the assay: Induction of apoptosis in human PC3 cells assessed as viable cells at 40 uM after 16 hrs by F2N12S/Sytox A advanced staining based flow cytometry (reference value: 86%). The format is functional. The conditions noted are these: PC-3, 16 h, read-out: Activity.
Assay [5] has as its system PC-3. As to the kind of experiment: Induction of apoptosis in human PC3 cells assessed as apoptotic cells at 30 uM after 16 hrs by F2N12S/Sytox A advanced staining based flow cytometry (reference value: 3%). In kind it is functional.
A short description of assay [6]: Cell cycle arrest in human PC3 cells assessed as accumulation at G0/G1 phase at 20 uM after 24 hrs by propidium iodide staining based flow cytometry (reference value: 49%). In kind it is functional. The conditions noted are these: PC-3. In outline: (§2)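 PC-3 cells (RPMI-1640, 10% FBS), 200,000 per well, allowed 3 h to attach, then exposed to compound with DMSO as vehicle control. Attached and floating cells collected at 24 and 30 h, fixed in cold 80% ethanol for 30 min at 4 °C, treated with RNase for 30 min at 37 °C, and stained with propidium iodide. DNA content read by flow cytometry within 0.5–1 h.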

In assay [7] the test system is LNCaP. Nature of the assay: Potency index, ratio of silibinin IC50 to compound IC50 for antiproliferative activity against human LNCAP cells. In kind it is functional. In outline: (§3)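 Ratio of silibinin IC50 to derivative IC50. Both come from the 3-day WST-1 assay run in parallel (5 doses, absorbance at 430 nm, IC50 from linear fit, at least triplicates).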
Assay [8] has as its system PC-3. Nature of the assay: Induction of apoptosis in human PC3 cells after 16 hrs by F2N12S/Sytox A advanced staining based flow cytometry. The format is functional, cell-based.
Assay [9] is described as follows: Cell cycle arrest in human PC3 cells assessed as accumulation at M phase at 20 uM after 30 hrs by propidium iodide staining based flow cytometry (reference value: 5%). In kind it is functional. The conditions noted are these: PC-3. In outline: as §2
A short description of assay [10]: Cell cycle arrest in human PC3 cells assessed as accumulation at G2 phase at 20 uM after 30 hrs by propidium iodide staining based flow cytometry (reference value: 30%). The format is functional. The conditions noted are these: PC-3. In outline:
as §2

The subject of assay [11] is PC-3. As to the kind of experiment: Induction of apoptosis in human PC3 cells assessed as apoptotic cells at 40 uM after 16 hrs by F2N12S/Sytox A advanced staining based flow cytometry (reference value: 3%). In kind it is functional.
Assay [12] deals with PC-3. As to the kind of experiment: Induction of apoptosis in human PC3 cells assessed as viable cells at 50 uM after 16 hrs by F2N12S/Sytox A advanced staining based flow cytometry (reference value: 86%). The following applies: PC-3, 16 h, read-out: Activity. The format is functional.
Assay [13] deals with PC-3. As to the kind of experiment: Induction of apoptosis in human PC3 cells assessed as necrotic cells at 30 uM after 16 hrs by F2N12S/Sytox A advanced staining based flow cytometry (reference value: 11%). The format is functional.
Assay [14] is described as follows: Cell cycle arrest in human PC3 cells assessed as accumulation at G2 phase at 20 uM after 24 hrs by propidium iodide staining based flow cytometry (reference value: 34%). The format is functional. The conditions noted are these: PC-3. In outline: as §2
The test system of assay [15] is PC-3. Nature of the assay: Induction of apoptosis in human PC3 cells assessed as apoptotic cells at 20 uM after 16 hrs by F2N12S/Sytox A advanced staining based flow cytometry (reference value: 3%). The format is functional.
Assay [16] concerns PC-3. Nature of the assay: Induction of apoptosis in human PC3 cells assessed as necrotic cells at 20 uM after 16 hrs by F2N12S/Sytox A advanced staining based flow cytometry (reference value: 11%). In kind it is functional.
Assay [17] deals with PC-3. Nature of the assay: Induction of apoptosis in human PC3 cells assessed as necrotic cells at 40 uM after 16 hrs by F2N12S/Sytox A advanced staining based flow cytometry (reference value: 11%). The format is functional.
For assay [18], the system named is PC-3. As to the kind of experiment: Induction of apoptosis in human PC3 cells assessed as viable cells at 20 uM after 16 hrs by F2N12S/Sytox A advanced staining based flow cytometry (reference value: 86%). The conditions noted are these: PC-3, 16 h, read-out: Activity. The format is functional.
The nature of assay [19]: Cell cycle arrest in human PC3 cells assessed as accumulation at S phase at 20 uM after 30 hrs by propidium iodide staining based flow cytometry (reference value: 5%). The format is functional. The conditions noted are these: PC-3. In outline: as §2
Assay [20] concerns LNCaP. Nature of the assay: Antiproliferative activity against human LNCAP cells assessed as reduction in cell viability after 3 days by WST-1 cell proliferation assay. In kind it is functional, cell-based. The following applies: 72 h. In outline: as §1
Assay [21] is described as follows: Cell cycle arrest in human PC3 cells assessed as accumulation at G0/G1 phase at 20 uM after 30 hrs by propidium iodide staining based flow cytometry (reference value: 55%). The format is functional. The conditions noted are these: PC-3. In outline:
as §2

Assay [22] can be described thus: Potency index, ratio of silibinin IC50 to compound IC50 for antiproliferative activity against human PC3 cells. In kind it is functional, PC-3. In outline:
as §3

Assay [23] in a line: Antiproliferative activity against human PC3 cells assessed as reduction in cell viability after 3 days by WST-1 cell proliferation assay. In kind it is functional, cell-based. The conditions noted are these: PC-3, 72 h. In outline:
as §1

The nature of assay [24]: Cell cycle arrest in human PC3 cells assessed as accumulation at M phase at 20 uM after 24 hrs by propidium iodide staining based flow cytometry (reference value: 8%). The format is functional. The following applies: PC-3. In outline:
as §2

Assay [25] has as its system PC-3. As to the kind of experiment: Induction of apoptosis in human PC3 cells assessed as apoptotic cells at 50 uM after 16 hrs by F2N12S/Sytox A advanced staining based flow cytometry (reference value: 3%). In kind it is functional.
Assay [26] relates to PC-3. Nature of the assay: Induction of apoptosis in human PC3 cells assessed as viable cells at 10 uM after 16 hrs by F2N12S/Sytox A advanced staining based flow cytometry (reference value: 86%). The format is functional. The following applies: PC-3, 16 h, read-out: Activity.
The subject of assay [27] is PC-3. As to the kind of experiment: Induction of apoptosis in human PC3 cells assessed as apoptotic cells at 10 uM after 16 hrs by F2N12S/Sytox A advanced staining based flow cytometry (reference value: 3%). In kind it is functional.
Assay [28] deals with PC-3. Nature of the assay: Induction of apoptosis in human PC3 cells assessed as viable cells at 30 uM after 16 hrs by F2N12S/Sytox A advanced staining based flow cytometry (reference value: 86%). The conditions noted are these: PC-3, 16 h, read-out: Activity. In kind it is functional.
Assay [29] is described as follows: Cell cycle arrest in human PC3 cells assessed as accumulation at S phase at 20 uM after 24 hrs by propidium iodide staining based flow cytometry (reference value: 8%). The format is functional. The conditions noted are these: PC-3. In outline:
as §2

Assay [30] can be described thus: Potency index, ratio of silibinin IC50 to compound IC50 for antiproliferative activity against human DU145 cells. In kind it is functional, DU-145. In outline: as §3

Turning to `CCOc1cc(O)c2c(=O)c(O)c(-c3ccc4c(c3)OC(c3ccc(O)c(OC)c3)C(CO)O4)oc2c1` (stereo unspecified), the Activity is 7% in the assay with PC-3 [1]; 27% with PC-3 [3]; 68% in the assay with PC-3 [5]; 62% in [6]; “Dose-dependent effect” with PC-3 [8]; 6% in [9]. The Activity in assay [10] is 25%; with PC-3 [11] it was 71%; in the assay on PC-3 [13], 25%; in [14], 23%; in the assay with PC-3 [15], 38%; with PC-3 [16], 13%. Moreover, the Activity in the assay on PC-3 [17] was 25%; in assay [19], 6%; in assay [21], 61%; in assay [24], 7%; with PC-3 [25], 66%; with PC-3 [27] it was 9%. Further, the Activity in assay [29] came to 7%. The concentration for half-maximal inhibition (IC50) (as a rule, the midpoint of a concentration-inhibition curve) in assay [2] is 7.59 µM; with LNCaP [20], 2.58 µM; in assay [23], 3.25 µM. The viability at 40 µM in the assay with PC-3 [4] was found to be 4%. Also, the “Ratio IC50” value with LNCaP [7] came out at 17; in assay [22], 22; in assay [30] it was 12. The viability at 50 µM in the assay on PC-3 [12] stood at 7%. Also, in the assay with PC-3 [18], the viability at 20 µM is 49%. Moreover, the viability at 10 µM in the assay on PC-3 [26] is 84%. Besides, the viability at 30 µM in the assay with PC-3 [28] was 11%.
As for `CCCCCOc1cc(O)c2c(=O)c(OCCCCC)c(-c3ccc4c(c3)OC(c3ccc(O)c(OC)c3)C(CO)O4)oc2c1` (stereo unspecified), the IC50 in assay [2] came out at 28.7 µM; in the assay on LNCaP [20], 28.7 µM; in assay [23] it was 52.1 µM. The “Ratio IC50” value worked out at 1 with LNCaP [7], 1 in assay [22] and 3 in assay [30].
